Assay outcomes from PubChem.
T cruzi growth-1 – inhibitors of T. cruzi proliferation | T. cruzi beta-gal in NIH3T3, GalScreen luminescence, 90 h | inhibition, % at 8.34 µM | 5.9% of 77,000 active | AID 624255;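 active = mean inhibition above about 93%, with at least 55% of replicates each passing it, limit read from the data, passing the limit was not always enough; inconclusive = only one of those two conditions holds; inactive = neither condition holds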
KDM4C inh – inhibitors of human demethylase GASC-1 KDM4C | Q9H3R0 | GST-KDM4C 2-372, H3K9me3 peptide, LANCE TR-FRET | inhibition, % at 12.5 µM | 0.15% of 96,000 active | AID 720574;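 active = mean replicate inhibition above about 25%, with at least 55% of replicates also reaching it, limit read from the data, passing the limit was not always enough; inconclusive = only one of those two conditions met; inactive = neither condition met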
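Test system: N-terminal GST-fused human GASC-1 (KDM4C) fragment, residues 2-372; quantity: GASC-1 enzyme at 10 nM final in reaction; dosing: single dose; schedule: 30 min demethylation and 1 h detection at room temperature; signal: LANCE TR-FRET, excitation 340 nm, emissions 618 and 671 nm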
IDH1 mut inh – blocks human IDH1 R132H reductase activity; O75874; diaphorase/resazurin fluorescence, 60 min; inhibition, % at 10 µM; 0.18% of 70,000 active; in the data active = inhibition above about 34%; inconclusive = no clear call, values can overlap the other calls; inactive = below about 11%;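 also: 0% = DMSO and 100% = no enzyme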
Target sequence (O75874 whole entry R132H): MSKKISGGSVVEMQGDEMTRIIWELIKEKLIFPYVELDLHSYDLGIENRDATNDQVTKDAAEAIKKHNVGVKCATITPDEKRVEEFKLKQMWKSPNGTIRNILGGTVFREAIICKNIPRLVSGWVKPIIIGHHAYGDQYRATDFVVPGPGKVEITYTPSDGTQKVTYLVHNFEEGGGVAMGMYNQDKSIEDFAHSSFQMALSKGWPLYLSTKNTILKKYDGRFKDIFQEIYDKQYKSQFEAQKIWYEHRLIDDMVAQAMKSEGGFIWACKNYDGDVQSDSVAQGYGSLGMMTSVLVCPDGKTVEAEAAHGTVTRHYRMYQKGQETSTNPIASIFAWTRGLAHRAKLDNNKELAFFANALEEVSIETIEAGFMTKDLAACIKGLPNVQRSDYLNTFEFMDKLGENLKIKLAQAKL
Pf Dd2 growth – blocks growth of Plasmodium falciparum Dd2 parasites. P. falciparum Dd2 growth, SYBR Green, 72 h; active compounds read low. activity change, % at 10 µM. 2.3% of 94,000 active; in the data active = activity change below about -80%; inconclusive = no clear call, values can overlap the other calls
T cruzi growth-2 – Trypanosoma cruzi proliferation inhibition; shares compounds with T cruzi growth-1; T. cruzi beta-gal in NIH3T3, GalScreen luminescence, 90 h; inhibition, % at 8.35 µM; 72% of 5,600 active; AID 651739;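 active = mean replicate inhibition above about 95% and at least 55% of replicates individually reaching it, limit read from the data; inconclusive = only one of the two criteria is met; inactive = neither criterion is met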
T cruzi growth-3 – blocks T. cruzi growth in NIH3T3 host cells | shares compounds with T cruzi growth-1 | T. cruzi beta-gal in NIH3T3, GalScreen luminescence, 90 h | inhibition, % at 2.09 µM | 21% of 5,600 active | AID 651740;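 active = mean inhibition above about 95%, with at least 55% of replicates also reaching it, limit read from the data; inconclusive = meets just one of the two conditions; inactive = meets neither condition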;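 also: plate controls were neutral control median for no effect and positive control median for full effect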
NIH3T3 tox – kills mouse NIH/3T3 fibroblasts | 14% of 5,600 active | cytotoxicity (signal decrease), % at 8.35 µM | NIH/3T3 viability, CellTiter-Glo ATP luminescence, 90 h | shares compounds with T cruzi growth-1;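 active = mean signal decrease across replicates above about 35% based on untreated-well scatter, with enough replicates individually passing, limit read from the data; inconclusive = no rule stated though some were filed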;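 also: 0% = median of neutral control wells and 100% = median of positive control wells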
NIH3T3 tox 2 – NIH/3T3 (mouse) viability loss; shares compounds with T cruzi growth-1; NIH/3T3 viability, CellTiter-Glo ATP luminescence, 90 h; inhibition, % at 24.9 µM; 56% of 5,600 active; AID 651744;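 active = mean loss of cell viability signal at or above a set limit, and enough replicates individually reaching it; inconclusive = meets only the mean limit or only the replicate share; inactive = meets neither condition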;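 also: 0% = median of neutral control wells and 100% = median of positive control wells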
The depositor's hits bear a star; ? = inconclusive; . = no result given. Compounds with a hit are over-represented: about 5.8% of the library has one in this group of screens.

SMILES	T cruzi growth-1	KDM4C inh	IDH1 mut inh	Pf Dd2 growth	T cruzi growth-2	T cruzi growth-3	NIH3T3 tox	NIH3T3 tox 2
N#C[C@@H]1[C@@H](c2ccc(C3=CCCCC3)cc2)[C@@H](CO)N1C(=O)NC1CCCCC1	98*	1	.	11	104*	63	54*	64*
C[C@@H]1CN([C@H](C)CO)S(=O)(=O)c2ccc(C#CC(C)(C)O)cc2O[C@H]1CN(C)Cc1ccccc1	75	.	.	-23	.	.	.	.
COC(=O)c1cc(C(=O)NCc2ccccn2)cc([N+](=O)[O-])c1	.	.	0	.	.	.	.	.
C[C@H](CO)N1C[C@H](C)[C@H](CN(C)Cc2ccccc2)Oc2c(NC(=O)c3nc4ccccc4s3)cccc2C1=O	99*	-1	0	-25	103*	47	-4	?
Cc1noc(C)c1S(=O)(=O)Nc1ccc2c(c1)C(=O)N([C@@H](C)CO)C[C@@H](C)[C@H](CN(C)CC1CC1)O2	-10	13	4	3	.	.	.	.
COc1ccc(-c2ccc([C@@H]3[C@H](CO)N4CCCCN(C(=O)c5ccc6c(c5)OCO6)C[C@@H]34)cc2)cc1	108*	-1	.	-32	?	58	21	104*
C[C@@H]1CCCCO[C@@H](CN(C)CC2CCCCC2)[C@@H](C)CN([C@@H](C)CO)C(=O)c2cc(NC(=O)Nc3ccc(C(F)(F)F)cc3)ccc2O1	99*	.	.	-53	?	112*	122*	103*
COc1ccccc1C(=O)Nc1ccc2c(c1)C(=O)N(C)C[C@H](OC)[C@H](C)CN[C@H](C)CO2	-83	1	0	23	.	.	.	.
C[C@H]1CN([C@@H](C)CO)S(=O)(=O)c2ccc(-c3cccnc3)cc2O[C@H]1CN(C)CC1CC1	-159	-2	-1	-20	.	.	.	.
COc1ccc(NC(=O)Nc2ccc3c(c2)C(=O)N([C@H](C)CO)C[C@H](C)[C@H](CN(C)C(=O)Nc2ccc(OC)cc2)OCCCC[C@H](C)O3)cc1	?	0	.	33	103*	22	-4	5
COc1cc([C@H]2OC[C@H]3[C@@H]2CO[C@@H]3c2ccc(OC)c(OC)c2)ccc1O	.	.	0	.	.	.	.	.
COc1ccc(NC(=O)N2CCCCN3[C@H](CO)[C@@H](c4ccc(C#Cc5ccccn5)cc4)[C@@H]3C2)cc1	?	-2	.	-19	111*	92	-3	14
COc1ccccc1S(=O)(=O)N(C)C[C@H]1Oc2cc(/C=C/c3ccccc3)ccc2S(=O)(=O)N([C@@H](C)CO)C[C@H]1C	129*	1	0	-52	101*	?	40*	34*
COc1cccc(NC(=O)N[C@@H]2CC[C@H](CC(=O)Nc3ccc(-c4ccccc4)cc3)O[C@H]2CO)c1	-24	1	0	-1	.	.	.	.
CCNC(=O)[C@H]1[C@H](CO)[C@H]2Cn3c(ccc(-c4ccccc4)c3=O)[C@H]2N1C(=O)C1CC1	54	0	.	10	.	.	.	.
C[C@H](CO)N1C[C@H](C)[C@H](CN(C)C(=O)c2ccc3c(c2)OCO3)Oc2cc(C#Cc3ccccc3F)ccc2S1(=O)=O	.	1	-2	-67	.	.	.	.
C[C@@H]1CN([C@H](C)CO)C(=O)c2cc(C#CCN(C)C)cnc2O[C@@H]1CN(C)Cc1ccccn1	57	3	0	3	.	.	.	.
C[C@H](CO)N1C[C@H](C)[C@H](CN(C)Cc2ccc3c(c2)OCO3)Oc2ccc(NC(=O)Nc3cccc4ccccc34)cc2C1=O	105*	-1	0	6	?	104*	32	67*
O=C(c1cccc(F)c1)N1CC[C@H]2[C@H](CO)Nc3ccc(-c4cccc(F)c4)cc3[C@H]21	26	0	.	5	.	.	.	.
Cc1ccc(S(=O)(=O)Nc2ccc3c(c2)C(=O)N([C@@H](C)CO)C[C@@H](C)[C@@H](CN(C)S(=O)(=O)c2ccc(Cl)cc2)OCCCC[C@@H](C)O3)cc1	47	1	.	-69	.	.	.	.
C[C@H]1CN([C@@H](C)CO)S(=O)(=O)c2ccc(Br)cc2O[C@H]1CN(C)S(=O)(=O)c1ccccc1F	74	1	.	-45	.	.	.	.
O=C(Nc1ccccc1)N1CCCCN2[C@@H](CO)[C@@H](c3ccc(C#Cc4cccnc4)cc3)[C@@H]2C1	105*	-1	.	-66	109*	90	18	81*
CC(C)CC#Cc1ccc2c(c1)O[C@H](CN(C)C(=O)Nc1ccccc1F)[C@@H](C)CN([C@H](C)CO)S2(=O)=O	92*	2	0	-49	107*	39	11	68*
Cc1ccc(S(=O)(=O)Nc2cccc3c2O[C@H](CN(C)Cc2ccc(C(=O)O)cc2)[C@H](C)CN([C@H](C)CO)C3=O)cc1	26	0	.	21	.	.	.	.
COc1cccc(C(=O)Nc2ccc3c(c2)OC[C@H](C)N(CCc2ccccc2)C[C@H](C)[C@@H](OC)CN(C)C3=O)c1	116*	-2	0	-52	103*	77	-6	8
SMILES	T cruzi growth-1	KDM4C inh	IDH1 mut inh	Pf Dd2 growth	T cruzi growth-2	T cruzi growth-3	NIH3T3 tox	NIH3T3 tox 2
Cc1cc(C(=O)Nc2cccc3c2O[C@@H](CN(C)Cc2ccc(C(=O)O)cc2)[C@H](C)CN([C@H](C)CO)C3=O)n(C)n1	.	2	3	-1	.	.	.	.
COc1ccc(S(=O)(=O)N[C@@H]2C=C[C@@H](CC(=O)N3CCC(Cc4ccccc4)CC3)O[C@H]2CO)cc1	?	-1	0	-37	65	-7	-7	32*
C[C@@H]1CCCCO[C@H](CN(C)S(=O)(=O)c2ccc(Cl)cc2)[C@@H](C)CN([C@@H](C)CO)C(=O)c2cc(N(C)C)ccc2O1	100*	0	1	-38	111*	28	-17	-18
COc1ccc2c3c([nH]c2c1)[C@H](CO)N(C(=O)Cc1ccccn1)CC31CCN(Cc2ccccn2)CC1	.	0	.	18	.	.	.	.
C[C@@H]1CCCCO[C@H](CN(C)CC2CCCCC2)[C@@H](C)CN([C@H](C)CO)C(=O)c2cc(NC(=O)Nc3ccc(C(F)(F)F)cc3)ccc2O1	96	-2	0	-37	.	.	.	.
CN(C)CC(=O)N1CCCCN2[C@@H](CO)[C@H](c3ccc(/C=C/c4ccccc4)cc3)[C@@H]2C1	97*	-1	.	-64	?	102*	117*	102*
CC(C)C(=O)Nc1ccc2c(c1)C(=O)N(C)[C@@H]1CC[C@@H](CC(=O)NCc3ccc(F)cc3)O[C@@H]1CO2	96*	-2	.	4	49	-13	17	-15
